Data from ChEMBL document CHEMBL1938355, “Antimycobacterial activities of 5-alkyl (or halo)-3'-substituted pyrimidine nucleoside analogs” (Bioorg Med Chem Lett, 2012).
Values after ≈ are worked out from the molar mass of the structure shown. Active and inactive are the calls of the source. The rule behind the calls is not given here.

Experiments:
[1] = system: Mycobacterium tuberculosis; test: Antimycobacterial activity against Mycobacterium bovis BCG assessed as growth inhibition at 10 ug/ml by microplate alamar blue assay; format: functional; conditions: variant bovis BCG, read-out: GI
In short: (§1)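 Strains obtained from ATCC. Tested by microplate alamar blue assay. Compounds made up as 10 mg/mL DMSO stocks, then serially diluted in 7H9GC medium. Final test concentrations were 100, 50, 25, 10, 5, 1 and 0.5, each in triplicate. Experiments were run twice, and mean percent growth inhibition is reported.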

[2] = system: Mycobacterium tuberculosis; test: Antimycobacterial activity against Mycobacterium bovis BCG assessed as growth inhibition at 1 ug/ml by microplate alamar blue assay; format: functional; conditions: variant bovis BCG, read-out: GI; in short: as §1
[3] = system: Mycobacterium tuberculosis; test: Antimycobacterial activity against Mycobacterium bovis BCG assessed as growth inhibition at 100 ug/ml by microplate alamar blue assay; format: functional; conditions: variant bovis BCG, read-out: GI; in short: as §1
[4] = system: Mycobacterium tuberculosis; test: Antimycobacterial activity against Mycobacterium bovis BCG by microplate alamar blue assay; format: functional; conditions: variant bovis BCG
[5] = system: Mycobacterium tuberculosis; test: Antimycobacterial activity against Mycobacterium bovis BCG assessed as growth inhibition at 50 ug/ml by microplate alamar blue assay; format: functional; conditions: variant bovis BCG, read-out: GI; in short: as §1
[6] = system: Mycobacterium tuberculosis; test: Antimycobacterial activity against Mycobacterium bovis BCG assessed as growth inhibition at 0.5 ug/ml by microplate alamar blue assay; format: functional; conditions: variant bovis BCG, read-out: GI; in short: as §1
[7] = system: Mycobacterium tuberculosis; test: Antimycobacterial activity against Mycobacterium bovis BCG assessed as growth inhibition at 0.5 to 100 ug/ml by microplate alamar blue assay; format: functional, organism-based; conditions: variant bovis BCG; in short: as §1

| SMILES | inhibition of growth at 100 µg/mL [3] [%] | growth inhibition (GI) [7] | also measured |
| --- | --- | --- | --- |
| CCc1cn([C@H]2C[C@H](N=[N+]=[N-])[C@@H](CO)O2)c(=O)[nH]c1=O | 95 | – | inhibition of growth at 10 µg/mL [1]: 85%; inhibition of growth at 1 µg/mL [2]: 50%; MIC50 [4]: 1 µg/mL (≈ 3.56 µM); inhibition of growth at 50 µg/mL [5]: 95% |
| N[C@@H]1CONC1=O [CYCLOSERINE] | 100 | – | inhibition of growth at 10 µg/mL [1]: 100%; inhibition of growth at 1 µg/mL [2]: 50%; MIC50 [4]: 1 µg/mL (≈ 9.79 µM); inhibition of growth at 50 µg/mL [5]: 100% |
| CO[C@H]1/C=C/O[C@@]2(C)Oc3c(C)c(O)c4c(O)c(c(/C=N/N5CCN(C)CC5)c(O)c4c3C2=O)NC(=O)/C(C)=C\C=C\[C@H](C)[C@H](O)[C@@H](C)[C@@H](O)[C@@H](C)[C@H](OC(C)=O)[C@@H]1C [RIFAMPIN] | – | – | inhibition of growth at 0.5 µg/mL [6]: 100% |
| Cc1cn([C@H]2C[C@H](N)[C@@H](CO)O2)c(=O)[nH]c1=O [3-AMINO- 3-DEOXYTHYMIDINE] | 50 | – | – |
| CCc1cn([C@H]2C[C@@H](O)[C@@H](CO)O2)c(=O)[nH]c1=O | – | inactive | – |
| CCc1cn([C@H]2C[C@H](I)[C@@H](CO)O2)c(=O)[nH]c1=O | – | inactive | – |
| O=c1[nH]c(=O)n([C@H]2C[C@H](F)[C@@H](CO)O2)cc1C(F)(F)F | – | inactive | – |
| [N-]=[N+]=N[C@H]1C[C@H](n2cc(F)c(=O)[nH]c2=O)O[C@@H]1CO | – | inactive | – |
| [N-]=[N+]=N[C@H]1C[C@H](n2cc(Br)c(=O)[nH]c2=O)O[C@@H]1CO | 50 | – | – |
| [N-]=[N+]=N[C@H]1C[C@H](n2cc(Cl)c(=O)[nH]c2=O)O[C@@H]1CO | 50 | – | – |
| CCc1cn([C@H]2CC[C@@H](CO)O2)c(=O)[nH]c1=O | – | inactive | – |
| CCc1cn([C@H]2C[C@H](F)[C@@H](CO)O2)c(=O)[nH]c1=O | 40 | – | – |
